Key:
Cavia porcellus [1] = species: Cavia porcellus; test: Agonist activity expressed as percent inhibition of contraction of electrically stimulated guinea pig ileal longitudinal muscle at a concentration of 1 uM; format: functional, Muscle tissue
Procedure, shortened: (§1)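 Electrically stimulated GPI longitudinal muscle or MVD preparations. Ligands that were not full agonists were tested at 1 µM. Inhibition of contraction was expressed as a percentage of the maximal response. Three or more replicate determinations were run per compound.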

[2] = target: Delta-type opioid receptor (Mus musculus, UniProt P32300); test: Inhibition of [3H]-NTI binding to Opioid receptor delta 1 from mouse brain membranes.
Procedure, shortened: (§2)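 Competition binding of test ligands against tritiated radioligands on mouse brain membranes; the μ site used [3H]DAMGO. IC50 was converted to Ki by the Cheng-Prusoff equation using radioligand concentration and KD. Values are arithmetic means of at least 3 determinations, ±SEM.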

[3] = target: Kappa-type opioid receptor (Mus musculus, UniProt P33534); test: Inhibition of [3H]U-69593 binding to Opioid receptor kappa 1 from mouse brain membranes.; procedure, shortened: as §2
Mu-type opioid receptor = Mu-type opioid receptor (Mus musculus, UniProt P42866); test: Inhibition of [3H]DAMGO binding to Opioid receptor mu 1 from mouse brain membranes.; procedure, shortened: as §2
Mus musculus [4] = species: Mus musculus; test: Agonist activity expressed as percent inhibition of contraction of electrically stimulated mouse vas deferens at a concentration of 1 uM; format: functional; procedure, shortened: as §1
Cavia porcellus [5] = species: Cavia porcellus; test: Agonist activity expressed as inhibitory concentration against contraction of electrically stimulated guinea pig ileum; format: functional
Procedure, shortened: (§3)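 Electrically stimulated smooth muscle: longitudinal muscle of guinea pig ileum (GPI) and mouse vas deferens (MVD). Inhibition of contraction was measured for ligands acting as full agonists, and potency was given as IC50 (nM). Three or more replicate determinations were run per compound.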

Mus musculus [6] = species: Mus musculus; test: Agonist activity expressed as inhibitory concentration against contraction of electrically stimulated mouse vas deferens; format: functional; procedure, shortened: as §3

Chain of Mu-type opioid receptor (P42866 whole entry): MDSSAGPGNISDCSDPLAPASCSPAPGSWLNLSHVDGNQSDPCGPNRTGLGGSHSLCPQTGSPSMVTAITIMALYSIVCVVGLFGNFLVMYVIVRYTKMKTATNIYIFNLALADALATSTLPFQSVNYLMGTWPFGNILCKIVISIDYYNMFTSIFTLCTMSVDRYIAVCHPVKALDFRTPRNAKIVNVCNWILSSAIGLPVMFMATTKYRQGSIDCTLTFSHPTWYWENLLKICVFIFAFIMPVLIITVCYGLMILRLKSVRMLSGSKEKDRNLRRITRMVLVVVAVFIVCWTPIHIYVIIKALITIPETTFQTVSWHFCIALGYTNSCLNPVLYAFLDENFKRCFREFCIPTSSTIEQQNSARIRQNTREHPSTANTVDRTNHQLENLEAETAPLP
Chain of Kappa-type opioid receptor (P33534 whole entry): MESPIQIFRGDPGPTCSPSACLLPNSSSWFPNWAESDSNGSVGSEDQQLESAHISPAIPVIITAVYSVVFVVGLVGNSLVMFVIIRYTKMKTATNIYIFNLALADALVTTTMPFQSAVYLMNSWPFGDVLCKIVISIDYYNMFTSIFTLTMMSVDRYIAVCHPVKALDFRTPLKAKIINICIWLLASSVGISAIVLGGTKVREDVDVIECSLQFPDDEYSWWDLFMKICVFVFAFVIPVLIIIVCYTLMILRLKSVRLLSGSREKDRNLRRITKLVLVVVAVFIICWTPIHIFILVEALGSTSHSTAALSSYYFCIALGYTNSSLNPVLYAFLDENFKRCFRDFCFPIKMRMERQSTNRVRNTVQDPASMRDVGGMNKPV
Chain of Delta-type opioid receptor (P32300 whole entry): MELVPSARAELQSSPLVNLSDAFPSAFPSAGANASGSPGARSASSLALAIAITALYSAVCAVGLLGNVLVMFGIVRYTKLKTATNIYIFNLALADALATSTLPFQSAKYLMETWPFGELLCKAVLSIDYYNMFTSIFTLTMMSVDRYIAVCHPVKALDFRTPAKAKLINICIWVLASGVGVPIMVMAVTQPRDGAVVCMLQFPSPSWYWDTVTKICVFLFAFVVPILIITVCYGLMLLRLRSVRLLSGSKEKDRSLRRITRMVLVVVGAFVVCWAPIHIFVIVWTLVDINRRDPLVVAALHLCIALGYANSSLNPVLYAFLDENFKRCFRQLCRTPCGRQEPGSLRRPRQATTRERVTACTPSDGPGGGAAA

Compound	Max response (Cavia porcellus [1]) [%]	Ki [2] [nM]	Ki [3] [nM]	Ki (Mu-type opioid receptor) [nM]	Max response (Mus musculus [4]) [%]	IC50 (Cavia porcellus [5]) [nM]	IC50 (Mus musculus [6]) [nM]
O=C1[C@@H]2Oc3c(O)ccc4c3C23CCN(CC2CC2)C(C4)[C@]3(O)C[C@]12CCc1ccccc1C2 (stereo not given in full)	2	0.0019	> 1000	0.38	4	–	–
CN1CCC23c4c5ccc(O)c4O[C@H]2C(=O)[C@@]2(CCc4ccccc4C2)C[C@H]3C1C5 (stereo not given in full)	–	8.3	88	2.8	42	130	–
CN1CCC23c4c5ccc(O)c4O[C@H]2C(=O)[C@@]2(CCc4ccccc4C2)C[C@@]3(O)C1C5 (stereo not given in full)	–	4.6	> 1000	18	–	183	24
O=C1[C@@H]2Oc3c(O)ccc4c3C23CCN(CC2CC2)C(C4)[C@]3(O)C[C@@]12CCc1ccccc1C2 (stereo not given in full)	16	0.0041	147	0.72	3	–	–
CN1CCC23c4c5ccc(O)c4O[C@H]2C(=O)[C@]2(CCc4ccccc4C2)C[C@H]3C1C5 (stereo not given in full)	–	182	> 1000	119	17	107	–
CN1CCC23c4c5ccc(O)c4O[C@H]2C(=O)[C@]2(CCc4ccccc4C2)C[C@@]3(O)C1C5 (stereo not given in full)	–	9.3	> 3000	28	–	629	28
O=C1[C@@H]2Oc3c(O)ccc4c3[C@@]23CCN(CC2CC2)[C@H](C4)[C@]3(O)CC12Cc1ccccc1C2	16	0.25	> 3000	1.5	8	–	–
CN1CC[C@]23c4c5ccc(O)c4O[C@H]2C(=O)C2(Cc4ccccc4C2)C[C@@]3(O)[C@H]1C5 [SPIROINDANYLOXYMORPHONE]	55	2.8	> 3000	14	–	–	22

Source: ChEMBL document CHEMBL1130152, “7-spirobenzocyclohexyl derivatives of naltrexone, oxymorphone, and hydromorphone as selective opioid receptor ligands” (J Med Chem, 1997)
